TRPC4 agonist – TRPC4 (mouse) channel activation; HEK293 TRPC4beta/mu-opioid, Fluo4 calcium fluorescence; hits give high values; 310,000 compounds, 0.49% hits; B-score at 10 µM; AID 2237;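 active = B-score above 5 SD of library B-scores, and initial fluorescence ratio not above library mean plus 5 SD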;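 note: positive B-score marks a calcium rise read as TRPC4 activation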
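Incubation: 45 min room-temperature Fluo4 loading, 110 s read / System: HEK293 cells stably co-expressing mouse TRPC4beta and mu-opioid receptor / Signal: Fluo4 fluorescence, kinetic / Control set: buffer (low) and maximal DAMGO (high) / Measure: integrated baseline-normalised fluorescence ratio, converted to per-well B score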
TRPC4 inh – inhibitors of mouse TRPC4 channel | Q9QUQ5 | HEK293 TRPC4beta/mu-opioid, DAMGO-evoked Fluo4 calcium flux; hits give low values | B-score at 10 µM | 300,000 compounds, 0.39% hits | AID 2247;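 active = B-score over 3 SD under the library average, no early fluorescence shift, positive overall ratio signal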
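test system = HEK293 cells with stable TRPC4beta plus mu-opioid receptor expression | detection = Fluo4 Ca2+ flux fluorescence | read-out = integrated fluorescence ratio relative to baseline, converted to per-well B score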
TRPC6 act – mouse TRPC6 channel activation. HEK293-TRPC6 membrane potential dye fluorescence; hits give high values. B-score at 10 µM. 310,000 compounds, 0.13% hits. AID 2550;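 active = B-score of the integrated fluorescence ratio above library mean plus 3 SD, and starting fluorescence ratio within library mean plus 5 SD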;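 note: higher score means more depolarization so channel activation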
TRPC4 PAM – allosteric potentiators of mouse TRPC4 channel. B-score at 10 µM. HEK293 TRPC4beta/mu-opioid, DAMGO EC20, Fluo-4 Ca2+ flux; hits give high values. 310,000 compounds, 0.42% hits. Q9QUQ5;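 active = B-score of calcium response area above 5 SD of library B-scores, with initial fluorescence ratio within 5 SD of library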;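 note: B-score of integrated fluorescence ratio over time as area under calcium response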
TRPC6 inhibitor – blocks the mouse TRPC6 cation channel; HEK293-TRPC6, membrane potential dye, ACh-evoked depolarization; hits give low values; B-score at 10 µM; 310,000 compounds, 1.1% hits; AID 2553;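 active = B-score under library mean minus 3 SD, initial fluorescence not abnormally high, positive integrated signal ratio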;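 note: B-score derived from integrated fluorescence ratio over the kinetic read; more negative B-score means stronger inhibition of depolarization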
* hit, by the source's call; i = inactive. An excerpt weighted towards active compounds, which were near 2.3% of everything screened.

SMILES	TRPC4 agonist	TRPC4 inh	TRPC6 act	TRPC4 PAM	TRPC6 inhibitor
Cc1ccc(-c2cc(-c3ccccc3)nc(NN)n2)cc1	i	i	i	12*	i
CN1C2C(Br)CCCCN2c2ccc(F)cc2S1(=O)=O (configuration not stated)	i	i	i	i	i
CCN(c1ccccc1)S(=O)(=O)c1ccc(C(=O)N(CCCN(C)C)c2nc3cc4c(cc3s2)OCO4)cc1	168*	i	i	i	i
COc1ccccc1Nc1ccc(NC(=O)c2cccc([N+](=O)[O-])c2C)cc1	i	i	i	i	i
CCC(=O)N1CCN(c2ccccc2NC(=O)COc2ccc(C(C)C)cc2)CC1	i	i	i	11*	i
CC(C)CCNC(=O)C1CC(c2cccc(F)c2)=NO1 (configuration not stated)	i	i	i	i	i
O=C(Nc1ccccc1)C1CC(=O)N(Cc2ccccc2)C1 (configuration not stated)	i	i	i	i	i
CCc1nnc(NC(=O)CSc2nnc(C)c(=O)n2N)s1	i	i	i	i	i
CC(=O)Cn1ncc(N2CCOCC2)cc1=O	i	-8*	i	i	i
Cn1nc(-c2ccc(NCCO)c([N+](=O)[O-])c2)c2ccccc2c1=O	i	i	i	i	i
CCOC(=O)CN(c1ccccc1C)S(=O)(=O)c1ccc(Cl)cc1	i	i	i	i	i
COc1cc(CN2CCN(C(=O)c3cccc4ccccc34)CC2)cc(OC)c1OC	i	i	i	i	i
CC1CCN(c2nc(Cl)nc(Nc3ccc([N+](=O)[O-])cc3)n2)CC1	i	i	i	47*	i
CCCC(O)(c1ccc(Cl)cc1)C(CN1CCOCC1)c1ccccc1 (configuration not stated)	i	-5*	i	i	i
CCCCN(C)CCNC(=O)C1CCN(S(=O)(=O)c2cccc3nsnc23)CC1	i	i	i	11*	i
Cc1c(NC(=O)NCCN2C(=O)C3C4C=CC(C4)C3C2=O)c(=O)n(-c2ccccc2)n1C (configuration not stated)	i	i	i	i	i
COc1cc(OC)c(C2N(c3ccc(Cl)cc3)C(=O)C3CCCN32)cc1OC (configuration not stated)	i	i	i	12*	i
O=[N+]([O-])c1ccc(Nc2nc(NC3CCCCC3)nc(N3CCCC3)n2)cc1	i	i	i	i	i
C/C(=N\Nc1ccc2nncn2n1)c1ccco1	i	i	i	i	i
OCCC1CN(Cc2nc3ccccc3s2)CCN1CCc1ccccc1 (configuration not stated)	60*	i	i	i	i
Cc1ccc(S(=O)(=O)Nc2cccc(NC(=O)CN3CCCCC3)c2)cc1	i	i	i	i	i
O=C(c1ccccc1)N1CCN(Cc2cccc(Oc3ccccc3)c2)CC1	i	i	17*	i	-11*
COc1ccc(CNCc2cn(-c3cccc(F)c3)nc2-c2ccc(C)o2)cc1	103*	i	i	i	i
O=C(Cc1ccccc1)NCCCN1CCN(CCCNC(=O)Cc2ccccc2)CC1	i	i	i	11*	i
CC(C)(C)C1CCC(OC(=O)C[N+]2(C)CCCCC2)CC1 (configuration not stated)	i	i	i	i	i
SMILES	TRPC4 agonist	TRPC4 inh	TRPC6 act	TRPC4 PAM	TRPC6 inhibitor
CC(C)N1CCN(CC#Cc2ccccc2)CC1CCO (configuration not stated)	i	i	i	i	i
CCOC(=O)c1cc(-c2cccc([N+](=O)[O-])c2)n[nH]1	i	i	i	23*	i
COc1ccccc1C(=O)N/C(=C\c1ccc(Br)cc1)C(=O)N1CCCC1	i	i	i	i	i
c1cnc(N2CCN(c3cnccn3)CC2)nc1	i	i	i	28*	i
CCOc1cc(S(=O)(=O)NCCCN2CCOCC2)ccc1F	i	i	i	i	i
Cc1ccc(-n2cc(CN3CCN(C(=O)c4ncn[nH]4)CC3)c(-c3ccc(F)cc3)n2)cc1	i	i	i	i	i
O=C(CN1CCCCC1)N1c2ccccc2Oc2ccccc21	i	-5*	i	i	i
OC1(c2ccc(Cl)cc2)CN(c2ccccc2)C2=[N+]1CCS2 (configuration not stated)	75*	i	i	i	i
COc1ccc(/C=C/C(=O)NC(=S)NNC(=O)c2c(-c3ccccc3)noc2C)cc1	i	i	i	i	i
CN(N)c1nc(C(F)(F)F)nc2ccccc12	i	i	i	i	i
Clc1ccc(N=C2SCC3CCCCN23)cc1 (configuration not stated)	i	i	i	23*	i
COC(CSc1nc(N)c2c3c(sc2n1)CN(C)CC3)OC	i	i	i	i	i
CCOC(=O)c1c(NC(=O)c2ccccc2C)sc2c1CC(C)(C)OC2	i	i	i	11*	i
COc1ccc(N(C)C(=O)C2CCN(S(=O)(=O)c3cccc4nonc34)CC2)cc1	i	i	i	i	i
Cc1ccc(NC(=O)Nc2cccc([N+](=O)[O-])c2)nc1	i	i	i	19*	i
Cc1cc(=O)n2nc(N3CCCC(C(=O)NCCCN4CC(C)CC(C)C4)C3)sc2n1 (configuration not stated)	47*	i	i	i	i
CCN1CCN(c2ccc(S(=O)(=O)N3CCOCC3)cc2NC(=O)/C=C/c2ccc(OC)cc2OC)CC1	101*	i	i	i	i
COc1ccc(N2C(=O)CCC(C(=O)N3CCN(c4ccccn4)CC3)C2c2ccc(F)cc2)cc1 (configuration not stated)	i	i	i	i	i
Cc1cc(C)n(-c2nc(SCC(=O)O)c3c4c(sc3n2)COC(C)(C)C4)n1	i	i	i	i	i
COc1ccc(-c2nn(-c3ccccc3)cc2CNCc2cccnc2)c(F)c1	103*	i	i	i	i
CCOC(=O)C1CCCN(S(=O)(=O)c2ccc3c(c2)N(C)C(=O)CC(=O)N3C)C1 (configuration not stated)	i	i	i	i	i
Cc1cc(C=O)c(C)n1-c1ccc(NC2CCCC2)c([N+](=O)[O-])c1	i	i	i	13*	i
CCN1CCN(c2c(Cl)cccc2NC(=O)c2ccco2)CC1	65*	i	i	i	i
